From ChEMBL document CHEMBL5247578, “Effective synthesis of benzimidazoles-imidazo[1,2-a]pyrazine conjugates: A comparative study of mono-and bis-benzimidazoles for antitumor activity” (Eur J Med Chem, 2019)
The source made the active and inactive calls. The calls are words filed in the database; no cut-off is given here.

Tests used:
HL-60 = assay: Antiproliferative activity against human HL-60 cells assessed as cell growth at 0.0000001 M incubated for 48 hrs by SRB assay relative to control; assay type: functional; conditions: dose 100 nM, read-out: Activity
Summary of the method: (§1)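 NCI-60 five-dose screen (10^-4 to 10^-8 M). Cells grown in RPMI 1640 with 5% FBS and 2 mM L-glutamine, plated at 5,000-40,000 cells/well and preincubated 24 h. Drug given from DMSO stock, then 48 h at 37 °C, 5% CO2. For adherent lines, cells fixed with cold TCA, SRB-stained and read at 515 nm. Percent growth taken against time-zero and untreated control.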

OVCAR-5 = assay: Antiproliferative activity against human OVCAR-5 cells assessed as cell growth at 0.000001 M incubated for 48 hrs by SRB assay relative to control; assay type: functional; conditions: read-out: Activity
Calf thymus DNA [1] = assay: Binding affinity to calf thymus DNA assessed as intercalation by measuring decrease in DNA intensity by circular dichroism spectroscopy; assay type: nucleic-acid assay; conditions: Bos taurus
OVCAR-3 [2] = assay: Antiproliferative activity against human OVCAR-3 cells assessed as cell growth at 0.0001 M incubated for 48 hrs by SRB assay relative to control; assay type: functional; conditions: read-out: Activity
OVCAR-3 [3] = assay: Growth inhibition against human OVCAR-3 cells assessed as total growth inhibitory concentration incubated for 48 hrs by sulforhodamine B assay; assay type: functional
Albumin = Albumin (Bos taurus, UniProt P02769); assay: Binding affinity to bovine serum albumin assessed as binding constant by Benesi-Hildebrand equation based UV-vis spectrophotometric method; conditions: cattle
U-251 = assay: Antiproliferative activity against human U-251 cells assessed as cell growth at 0.00001 M incubated for 48 hrs by SRB assay relative to control; assay type: functional; conditions: read-out: Activity
MDA-MB-435 = assay: Growth inhibition against human MDA-MB-435 cells incubated for 48 hrs by sulforhodamine B assay; assay type: functional
NCI-H23 = assay: Antiproliferative activity against human NCI-H23 cells assessed as cell growth at 0.000001 M incubated for 48 hrs by SRB assay relative to control; assay type: functional; conditions: read-out: Activity
PC-3 = assay: Antiproliferative activity against human PC-3 cells assessed as cell growth at 0.0000001 M incubated for 48 hrs by SRB assay relative to control; assay type: functional; conditions: dose 100 nM, read-out: Activity
SN12C = assay: Growth inhibition against human SN12C cells incubated for 48 hrs by sulforhodamine B assay; assay type: functional
MDA-MB-468 = assay: Growth inhibition against human MDA-MB-468 cells incubated for 48 hrs by sulforhodamine B assay; assay type: functional
A549 = assay: Growth inhibition against human A549 cells incubated for 48 hrs by sulforhodamine B assay; assay type: functional
COLO 205 = assay: Growth inhibition against human COLO 205 cells assessed as total growth inhibitory concentration incubated for 48 hrs by sulforhodamine B assay; assay type: functional
SNB-75 [4] = assay: Antiproliferative activity against human SNB-75 cells assessed as cell growth at 0.00001 M incubated for 48 hrs by SRB assay relative to control; assay type: functional; conditions: read-out: Activity
SR = assay: Antiproliferative activity against human SR cells assessed as cell growth at 0.0001 M incubated for 48 hrs by SRB assay relative to control; assay type: functional; conditions: read-out: Activity
SF-295 = assay: Antiproliferative activity against human SF-295 cells assessed as cell growth at 0.0001 M incubated for 48 hrs by SRB assay relative to control; assay type: functional; conditions: read-out: Activity
TK-10 [5] = assay: Antiproliferative activity against human TK-10 cells assessed as cell growth at 0.0001 M incubated for 48 hrs by SRB assay relative to control; assay type: functional; conditions: read-out: Activity
HCT-15 = assay: Antiproliferative activity against human HCT-15 cells assessed as cell growth at 0.00001 M incubated for 48 hrs by SRB assay relative to control; assay type: functional; conditions: read-out: Activity; summary of the method: as §1
MDA-MB-231 = assay: Antiproliferative activity against human MDA-MB-231 cells assessed as cell growth at 0.000001 M incubated for 48 hrs by SRB assay relative to control; assay type: functional; conditions: read-out: Activity
TK-10 [6] = assay: Antiproliferative activity against human TK-10 cells assessed as cell growth at 0.0000001 M incubated for 48 hrs by SRB assay relative to control; assay type: functional; conditions: dose 100 nM, read-out: Activity
Calf thymus DNA [7] = assay: Binding affinity to calf thymus DNA assessed as DNA intercalation by measuring change in melting temperature at 10 uM by thermal denaturation assay; assay type: nucleic-acid assay; conditions: Bos taurus
OVCAR-8 = assay: Growth inhibition against human OVCAR-8 cells assessed as total growth inhibitory concentration incubated for 48 hrs by sulforhodamine B assay; assay type: functional
RPMI-8226 [8] = assay: Antiproliferative activity against human RPMI-8226 cells assessed as cell growth at 0.00001 M incubated for 48 hrs by SRB assay relative to control; assay type: functional; conditions: read-out: Activity
NCI-H226 = assay: Antiproliferative activity against human NCI-H226 cells assessed as cell growth at 0.00000001 M incubated for 48 hrs by SRB assay relative to control; assay type: functional; conditions: dose 10 nM, read-out: Activity
HCT-116 [9] = assay: Antiproliferative activity against human HCT-116 cells assessed as cell growth at 0.000001 M incubated for 48 hrs by SRB assay relative to control; assay type: functional; conditions: read-out: Activity; summary of the method: as §1
SNB-75 [10] = assay: Antiproliferative activity against human SNB-75 cells assessed as cell growth at 0.00000001 M incubated for 48 hrs by SRB assay relative to control; assay type: functional; conditions: dose 10 nM, read-out: Activity
HOP-92 = assay: Growth inhibition against human HOP-92 cells incubated for 48 hrs by sulforhodamine B assay; assay type: functional
RPMI-8226 [11] = assay: Antiproliferative activity against human RPMI-8226 cells assessed as cell growth inhibition by measuring lethal concentration incubated for 48 hrs by sulforhodamine B assay; assay type: functional; conditions: read-out: LC50 (the source's name)
SK-MEL-5 = assay: Antiproliferative activity against human SK-MEL-5 cells assessed as cell growth at 0.000001 M incubated for 48 hrs by SRB assay relative to control; assay type: functional; conditions: read-out: Activity
UACC-257 = assay: Antiproliferative activity against human UACC-257 cells assessed as cell growth at 0.000001 M incubated for 48 hrs by SRB assay relative to control; assay type: functional; conditions: read-out: Activity
TK-10 [12] = assay: Antiproliferative activity against human TK-10 cells assessed as cell growth at 0.00001 M incubated for 48 hrs by SRB assay relative to control; assay type: functional; conditions: read-out: Activity
SF-268 = assay: Antiproliferative activity against human SF-268 cells assessed as cell growth at 0.0001 M incubated for 48 hrs by SRB assay relative to control; assay type: functional; conditions: read-out: Activity
OVCAR-3 [13] = assay: Growth inhibition against human OVCAR-3 cells incubated for 48 hrs by sulforhodamine B assay; assay type: functional
Calf thymus DNA [14] = assay: Binding affinity to calf thymus DNA assessed as binding constant by Benesi-Hildebrand equation based UV-vis spectrophotometric method; assay type: nucleic-acid assay; conditions: Bos taurus
KM12 = assay: Antiproliferative activity against human KM12 cells assessed as cell growth at 0.000001 M incubated for 48 hrs by SRB assay relative to control; assay type: functional; conditions: read-out: Activity
HCT-116 [15] = assay: Growth inhibition against human HCT-116 cells incubated for 48 hrs by sulforhodamine B assay; assay type: functional
SNB-19 = assay: Antiproliferative activity against human SNB-19 cells assessed as cell growth at 0.0001 M incubated for 48 hrs by SRB assay relative to control; assay type: functional; conditions: read-out: Activity

Chain of Albumin (P02769 whole entry): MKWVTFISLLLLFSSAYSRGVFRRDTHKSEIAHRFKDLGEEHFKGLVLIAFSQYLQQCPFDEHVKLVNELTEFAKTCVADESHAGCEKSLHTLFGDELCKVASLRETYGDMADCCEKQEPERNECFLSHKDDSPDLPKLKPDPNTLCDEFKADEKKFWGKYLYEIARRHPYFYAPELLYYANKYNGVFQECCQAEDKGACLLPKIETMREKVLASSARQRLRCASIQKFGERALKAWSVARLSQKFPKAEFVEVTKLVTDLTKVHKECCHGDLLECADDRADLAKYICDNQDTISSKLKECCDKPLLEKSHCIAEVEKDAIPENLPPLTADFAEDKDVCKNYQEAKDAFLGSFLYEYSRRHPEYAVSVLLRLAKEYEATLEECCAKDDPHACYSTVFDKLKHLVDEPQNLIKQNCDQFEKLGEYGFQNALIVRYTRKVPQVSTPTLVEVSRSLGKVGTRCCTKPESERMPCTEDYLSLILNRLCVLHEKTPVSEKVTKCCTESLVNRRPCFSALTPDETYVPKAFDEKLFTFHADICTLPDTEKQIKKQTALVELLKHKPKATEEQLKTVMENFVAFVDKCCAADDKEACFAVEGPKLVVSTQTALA

| SMILES | growth at 0.1 µM (HL-60) [%] | growth at 1 µM (OVCAR-5) [%] | Activity (Calf thymus DNA [1]) | growth at 100 µM (OVCAR-3 [2]) [%] | TGI (OVCAR-3 [3]) [µM] | Kb (Albumin) | growth at 10 µM (U-251) [%] | GI50 (MDA-MB-435) [nM] | growth at 1 µM (NCI-H23) [%] | growth at 0.1 µM (PC-3) [%] | GI50 (SN12C) [nM] | GI50 (MDA-MB-468) [nM] | GI50 (A549) [nM] | TGI (COLO 205) [µM] | growth at 10 µM (SNB-75 [4]) [%] | growth at 100 µM (SR) [%] | growth at 100 µM (SF-295) [%] | growth at 100 µM (TK-10 [5]) [%] | growth at 10 µM (HCT-15) [%] | growth at 1 µM (MDA-MB-231) [%] | also measured |
| --- | --- | --- | --- | --- | --- | --- | --- | --- | --- | --- | --- | --- | --- | --- | --- | --- | --- | --- | --- | --- | --- |
| c1ccc(Cn2cnc3ccc(-c4nc(-c5ccc6c(c5)ncn6C5CCCCC5)cn5ccnc45)cc32)cc1 | 113 | 89 | Active | -19 | 5.79 | 2.65 10^4/M | -27 | 2200 | 86 | 96 | 2270 | 1920 | 2330 | 3.99 | -70 | 6 | -38 | 13 | -13 | 83 | growth at 0.1 µM (TK-10 [6]): 84%; ΔTm (Calf thymus DNA [7]): 12 °C; TGI (OVCAR-8): 6.54 µM; growth at 10 µM (RPMI-8226 [8]): -29%; growth at 0.01 µM (NCI-H226): 103%; growth at 1 µM (HCT-116 [9]): 54%; growth at 0.01 µM (SNB-75 [10]): 81%; GI50 (HOP-92): 1250 nM; CC50 (RPMI-8226 [11]): > 100 µM; growth at 1 µM (SK-MEL-5): 80%; growth at 1 µM (UACC-257): 112%; growth at 10 µM (TK-10 [12]): 11%; growth at 100 µM (SF-268): 5%; GI50 (OVCAR-3 [13]): 2270 nM; Kb (Calf thymus DNA [14]): 3.18 10^4/M; growth at 1 µM (KM12): 93%; GI50 (HCT-116 [15]): 1070 nM; growth at 100 µM (SNB-19): 32% |
| COc1ccc(-c2cn3ccnc3c(-c3ccc4ncn(C5CCCCC5)c4c3)n2)cc1 | 95 | 75 | Active | 17 | > 100 | 1.95 10^5/M | 14 | 312 | 68 | 98 | 2110 | 863 | 1830 | 14.4 | 3 | 16 | 2 | -3 | 9 | 81 | growth at 0.1 µM (TK-10 [6]): 88%; ΔTm (Calf thymus DNA [7]): 22 °C; TGI (OVCAR-8): > 100 µM; growth at 10 µM (RPMI-8226 [8]): 10%; growth at 0.01 µM (NCI-H226): 101%; growth at 1 µM (HCT-116 [9]): 23%; growth at 0.01 µM (SNB-75 [10]): 78%; GI50 (HOP-92): 1180 nM; CC50 (RPMI-8226 [11]): > 100 µM; growth at 1 µM (SK-MEL-5): 41%; growth at 1 µM (UACC-257): 69%; growth at 10 µM (TK-10 [12]): 13%; growth at 100 µM (SF-268): 29%; GI50 (OVCAR-3 [13]): 411 nM; Kb (Calf thymus DNA [14]): 3.34 10^4/M; growth at 1 µM (KM12): 57%; GI50 (HCT-116 [15]): 399 nM; growth at 100 µM (SNB-19): 15% |
